Only some compounds are listed: those with a hit (about 2.3% of all), similar ones and a draw of the others.
Rtt109 HAT inh – C. albicans Rtt109 histone acetyltransferase inhibition. inhibition, % at 34.9 µM. purified Rtt109/Vps75, ThioGlo CoA-SH fluorescence, 4 h. AID 540336. Q5AAJ8. 330,000 tested, 0.16% active;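 active = inhibition of at least 50% in every replicate; inconclusive = best replicate reaches 50% inhibition but some replicates fall short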
Target sequence (Q5AAJ8 whole entry, looked up): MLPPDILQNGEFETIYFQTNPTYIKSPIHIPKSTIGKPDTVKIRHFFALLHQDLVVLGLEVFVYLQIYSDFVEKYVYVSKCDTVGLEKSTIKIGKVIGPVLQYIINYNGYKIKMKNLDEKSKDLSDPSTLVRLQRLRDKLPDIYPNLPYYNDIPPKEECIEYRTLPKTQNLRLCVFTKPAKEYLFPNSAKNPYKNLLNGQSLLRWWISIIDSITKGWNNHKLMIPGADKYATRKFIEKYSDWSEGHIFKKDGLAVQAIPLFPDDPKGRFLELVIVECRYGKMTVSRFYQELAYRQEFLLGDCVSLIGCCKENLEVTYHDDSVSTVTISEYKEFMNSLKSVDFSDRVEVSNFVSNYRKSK
PfHsp90 yeast 2 – inhibits growth of yeast expressing Plasmodium falciparum Hsp90 | S. cerevisiae expressing PfHsp90, BacTiter-Glo ATP, 48 h; yeast lacking PDR1 and PDR3 efflux regulators | inhibition, % at 9.4 µM | 310,000 tested, 0.32% active | AID 504621;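 active = every replicate shows inhibition above about 80%, whatever the replicate mean, limit read from the data; inconclusive = mean inhibition reaches the set limit but some replicate falls short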;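 note: 0% = DMSO neutral controls and 100% = 20 µM radicicol positive controls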
N-glyco inh – N-linked glycosylation inhibition; D54 ERlucT glycosylation luciferase reporter, 24 h; percent of 100 nM tunicamycin response; reporter increase, % at 12.5 µM; 360,000 tested, 0.23% active; AID 588692;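 active = mean luciferase reporter signal, scaled so untreated is 0 and the glycosylation-blocking control 100, at or above a set limit in every replicate; inconclusive = mean reaches the limit but not every replicate does; inactive = mean below the limit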;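 note: luciferase carries N-glycosylation sites so blocking glycosylation raises the light; 0% = median of neutral control wells and 100% = median of 100 nM tunicamycin wells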
Env fusion inh – blocks HIV Env-driven cell-cell fusion; HeLa-JRFL Env/CEM21 cell fusion, luciferase; AID 651610; 360,000 tested, 1.1% active; inhibition, % at 12.3 µM;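 active = mean replicate inhibition score of at least 50 and every replicate individually at or above 50; inconclusive = only one of the two criteria met; inactive = mean below 50 and not all replicates reaching 50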;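 note: 0% = plate neutral controls and 100% = maraviroc near 300 nM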
Arr AP2 block – blocks beta-arrestin peptide binding to AP2 adaptin. AID 504490. FITC-arrestin peptide / GST-AP2 beads, flow cytometry; AP2 beta2 appendage carries R879A mutation. 340,000 tested, 0.31% active. inhibition, % at 10 µM;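 active = inhibition above a set limit, near 3 SD of compounds lacking own fluorescence, cut at about 54% in these data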;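 note: plate controls were DMSO wells for no effect and 5 µM unlabelled arrestin peptide for full effect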
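System: GST-AP2 R879A glutathione beads | Also added: FITC-arrestin peptide, 50 nM | Times: 12 min plus 1 h, RT | Signal: Bead flow cytometry, FITC channel | Buffer or medium: PBS with 0.05% Tween 20 and 0.1% BSA | Read-out basis: Percent drop in bead-associated FITC signal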
PAX8 inh HTS – inhibitors of PAX8 transcriptional activity in RMG-I cells | inhibition, % at 12.6 µM | RMG-I TPO-luciferase reporter, SteadyGlo, 24 h | 360,000 tested, 1.2% active | AID 652154;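 active = mean replicate inhibition at least 60% with every replicate also reaching 60%; inconclusive = only one of the two criteria is met; inactive = mean below 60% and not all replicates reaching 60%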;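 note: luciferase light reporting Pax8 driven TPO promoter activity; plate controls were median of neutral control wells for no effect and mitoxantrone controls for full effect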
* hit, by the source's call; ? = inconclusive; · = no result given; ! = not active in a repeat; [ ] = another dose, or the depositor's remark.

SMILES | Rtt109 HAT inh | PfHsp90 yeast 2 | N-glyco inh | Env fusion inh | Arr AP2 block | PAX8 inh HTS
C[C@@H]1CCCCO[C@H](CN(C)Cc2ccc(Cl)c(Cl)c2)[C@@H](C)CN([C@@H](C)CO)C(=O)c2cc(NC(=O)Cc3ccccc3)ccc2O1 | · | · | · | -22.8[16.7 µM] | · | 95.6*
O=C(NCc1ccc(F)cc1)[C@@H]1[C@@H](CO)[C@@H]2Cn3c(cccc3=O)[C@H]1N2C(=O)Cc1ccccn1 | · | · | · | -2.6[16.7 µM] | · | -3.2
COC(C(=O)C(O)C(C)O)C1Cc2cc3cc(OC4CC(OC5CC(O)C(O)C(C)O5)C(O)C(C)O4)c(C)c(O)c3c(O)c2C(=O)C1OC1CC(OC2CC(OC3CC(O)C(OC)C(C)O3)C(O)C(C)O2)C(O)C(C)O1 (centres undefined) | 0.5 | 15.9 | -6.6 | 78.0* | -3.4 | 99.8*
C=C1CCN([C@@H](CC(C)C)C(=O)Nc2ccc(OC)cc2)S(=O)(=O)c2ccccc21 | 6.4 | · | -1.8 | 102.1* | -6.0 | -1.8
COc1cccc(CNC(=O)C[C@@H]2C=C[C@@H](NS(=O)(=O)c3ccccc3OC)[C@H](CO)O2)c1 | · | · | · | 8.5[16.7 µM] | · | 1.3
CCOC(=O)/C=C(\C)Sc1cc(=O)oc2ccccc12 | 17.4 | -66.8 | 25.1* | 23.2 | 1.4 | 64.0*
CS(=O)(=O)N1CCN(c2ccc(NC(=O)c3ccc([N+](=O)[O-])o3)cc2)CC1 | · | -11.0 | 1.0 | -392.9 | 10.8 | 70.8*
O=C(Nc1ccc2nc3n(c(=O)c2c1)CCCCC3)c1cc([N+](=O)[O-])ccc1F | -11.3 | 2.9 | -14.7 | -3.1 | 17.8 | 90.4*
C=C1C(=O)[C@]23C[C@H]1CC[C@H]2[C@]1(C)[C@@H](O)CC[C@@](C)(C(=O)O)[C@H]1C[C@@H]3O | · | · | -3.1 | 14.0 | · | ?
Cc1cc(NC(=O)CS(=O)(=O)c2cn(Cc3cccc(Br)c3)c3ccccc23)no1 | · | · | -3.9 | 44.4 | · | 1.3
Cc1ccccc1-c1cnc2c(c1)C(=O)N([C@@H](C)CO)C[C@@H](C)[C@@H](CN(C)Cc1cccnc1)O2 | · | · | · | -11.4[16.7 µM] | · | ·
O=C(C[C@@H]1CC[C@@H](NC(=O)Cc2ccccn2)[C@H](CO)O1)NCCc1ccccc1 | · | · | · | -6.0[16.7 µM] | · | ·
Cc1noc(C)c1S(=O)(=O)N(C)C[C@@H]1Oc2ccc(NC(=O)Cc3ccccc3)cc2CC(=O)N([C@@H](C)CO)C[C@H]1C | · | · | · | 3.1[16.7 µM] | · | 0.4
c1ccc(-c2c[n+]3c(n2-c2ccccc2)SCC3)cc1 | · | · | -1.9 | 0.3 | 9.2 | 25.0
Cc1ccc(SCC(=O)NNC(=O)CCS(=O)(=O)c2ccccc2)cc1 | 10.9 | · | -0.8 | 6.9 | 8.8 | 17.3
CC1=Nc2ccccc2N=C(NC(=O)c2ccccc2)C1c1ccc(Cl)cc1 (centres undefined) | 8.3 | -12.2 | 1.5 | 69.4* | -1.7 | -9.1
CCOC(=O)c1c(N2C(=O)CC(Sc3ccccc3C(=O)O)C2=O)sc2c1CCCC2 (centres undefined) | 88.3* | 21.5 | 0.8 | 22.1 | 17.0 | 23.0
CCOC(=O)C1CCCN(Cc2nc(N)nc(Nc3ccc(OC)cc3)n2)C1 (centres undefined) | 2.3 | -30.3 | -0.3 | 70.5* | -5.2 | ·
CCN1/C(=C/c2ccc3cc(C)ccc3[n+]2CC)Sc2ccccc21 | ? | 92.0* | 0.4 | -28.6 | 4.3 | 93.3*
O=C(NC1CCCC1)C(c1ccncc1)N(C(=O)c1csnn1)c1ccc(F)cc1 (centres undefined) | -2.5 | -5.0 | 3.2 | 5.6 | 0.5 | 3.8
C[C@H]1CCCCO[C@H](CN(C)S(=O)(=O)c2ccc(Cl)cc2)[C@@H](C)CN([C@@H](C)CO)C(=O)c2cc(NS(=O)(=O)c3ccc(F)cc3)ccc2O1 | · | · | · | 5.9[16.7 µM] | · | 86.3*
Cc1ccc(C)c(OCC(=O)Nc2nonc2NC(=O)COc2cc(C)ccc2C)c1 | -0.9 | -108.1 | -0.2 | 68.3* | -4.9 | 10.7
O=C1NC(=O)C2(CCc3ccccc32)N1 (centres undefined) | 11.8 | 35.3 | 0.4 | · | 29.6 | ·
Cc1nc(-c2cccc(NC(=O)c3ccco3)c2)cs1 | 5.8 | 1.0 | 0.4 | -39.1 | 1.8 | -37.9
Cc1ccc(S(=O)(=O)N2CCCCC2)cc1NC(=O)CCNC(=O)c1ccc([N+](=O)[O-])cc1 | 1.6 | · | -2.3 | 58.7* | -7.3 | 14.4
